Source: PubChem BioAssay
T cell HTS: modulators of CD8 T cell-vesicle binding, primary screen, mouse 2C CD8+ T cells, flow cytometry; 2C CD8+ T cell-vesicle binding; active compounds read low; response (vesicle binding), % at 7 µM; 0.068% of 330,000 active;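 active means response, share of CD8 T cells binding vesicles, and their 90th percentile fluorescence all below set limits, cut at about 80% in these data, passing the limit was not always enough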;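 further: values below 100% mean blocked vesicle binding to the CD8+ T cells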
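Material: 2C TCR transgenic mouse naive CD8+ T cells, MACS-purified. Also added: QL9-charged Drosophila Ld/ICAM-1/B7-1 vesicles. Timing: binding 1.5 h at 37 °C. Measured by: high-throughput flow cytometry with anti-B7-1 and anti-CD8 staining. Read-out: percent CD8+ FL2 mean versus row control. Controls: Unloaded micro-vesicles (low), QL9 vesicles with 0.7% DMSO (high).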
ALR inh: inhibitors of human ALR sulfhydryl oxidase, primary screen, biochemical, H2O2 detection, HRP-luminol luminescence, single point; AID 485317, 2010; inhibition, % (concentration not given with the values); 3.8% of 290,000 active; FAD-linked sulfhydryl oxidase ALR (Homo sapiens), P55789; purified ALR, DTT oxidation;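 active means mean replicate inhibition above about 79%, with every replicate also reaching it, limit read from the data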
Target sequence (P55789 whole entry, looked up): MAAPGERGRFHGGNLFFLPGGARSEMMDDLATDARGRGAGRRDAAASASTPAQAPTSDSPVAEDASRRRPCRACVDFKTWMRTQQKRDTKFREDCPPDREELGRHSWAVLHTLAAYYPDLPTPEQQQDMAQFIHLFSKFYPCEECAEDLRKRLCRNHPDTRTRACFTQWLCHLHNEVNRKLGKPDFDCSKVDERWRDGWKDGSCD
N-glyco inh: increase of ERlucT glycosylation luciferase signal, primary screen, N-linked glycosylation inhibitor project, D54 ERlucT cells, luminescence, set 2; AID 588692, 2011; 0.23% of 360,000 active; D54 ERlucT glycosylation luciferase reporter, 24 h; percent of 100 nM tunicamycin response; reporter increase, % at 12.5 µM;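 active means mean luciferase reporter signal, scaled so untreated is 0 and the glycosylation-blocking control 100, at or above a set limit in every replicate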;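 further: luciferase carries N-glycosylation sites so blocking glycosylation raises the light; 0% = median of neutral control wells and 100% = median of 100 nM tunicamycin wells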
* = called active by the depositor; i = inactive; ? = inconclusive; nt = no result shown. This is one part of a sample in which hits are shown more often than they occur.

SMILES	T cell HTS	ALR inh	N-glyco inh
COc1ccc(NC(=O)C2CCN(C(=O)c3cccs3)CC2)cc1	223	-7	0
CC(C)(C)S(=O)(=O)N1C[C@@H]2CC/C=C\C/C=C\2[C@H]1CCO	nt	nt	0
COc1cccc(OC)c1-c1cnc(NC(C)=O)cn1	nt	nt	2
COc1ccc(OC)c(-c2nnc3n2N=C(c2ccc(OC)c(OC4CCCC4)c2)CS3)c1	252	-2	30*
Cc1nc2ccccn2c1-c1ccnc(=S)[nH]1	178	100*	1
CC(C)CSC1=NSC2=NC(=O)/C(=C\c3coc4ccccc4c3=O)C(=N)N12	299	72	1
CCNC(=O)C1CCCN(C(=O)c2cnc3ccccc3n2)CC1 (stereo not given)	nt	nt	0
COCCNC(=S)N1CCc2cc(OC)c(OC)cc2C1COc1ccc(F)cc1 (stereo not given)	764	-2	-3
CC1CCCCC1NC(=S)NC(=O)c1cccs1 (stereo not given)	381	9	-1
Cc1ccc(C(=O)C2=C(O)C(=O)N(Cc3cccnc3)C2c2ccc(Cl)c(Cl)c2)o1 (stereo not given)	200	88*	0
Cc1ccc(C)c(NC(=O)CSc2sc3c(O)cc(=O)[nH]c3c2C#N)c1	380	?	-1
CC1CC(C)CN(S(=O)(=O)c2ccc(NC(=O)CCNC(=O)c3ccc([N+](=O)[O-])cc3)cc2)C1 (stereo not given)	274	-2	2
COc1cc(/C=N/NC(=O)c2ccncc2)ccc1O	i	99*	0
COc1ccc(C)cc1NC(=O)C1CCN(S(=O)(=O)c2c(C)noc2C)CC1	557	1	2
COc1ccc(/C=N\NC(=O)c2cccc([N+](=O)[O-])c2)cc1Cn1cc([N+](=O)[O-])cn1	208	1	nt
Cc1ccccc1NCCC(=O)Nc1ccc(Cl)cc1	587	98*	-1
Cc1ccc(CN(C)CCc2ccccn2)cc1	385	96*	0
COc1cc(C)c(CNc2cccc(C)c2)cc1C	442	44	-3
Cc1ccc([N+](=O)[O-])cc1S(=O)(=O)Nc1ccccn1	117	10	1
Nc1cc(=O)[nH]c(SCC(=O)Nc2cccc(S(=O)(=O)N3CCCCCC3)c2)n1	358	70	0
O=C1NC(NS(=O)(=O)c2ccccc2)(C(F)(F)F)C(=O)N1c1cccc(Cl)c1 (stereo not given)	173	3	0
CCCSc1nc(C)c2cc(C)cc(C)c2n1	318	-8	0
CCOc1cc(/C=N\NC(=O)CC(=O)NCCc2ccccc2)ccc1O	64	99*	1
COc1ccc(/C=C2\N=C3CCCCCN3C2=O)cc1OC	213	-36	-1
CC(O)(c1ccc(F)c(F)c1)c1nc(-c2ccc3ccccc3c2)cs1 (stereo not given)	nt	nt	-1
SMILES	T cell HTS	ALR inh	N-glyco inh
CCCN(CCC)CCNC(=O)C1CCN(S(=O)(=O)c2cccc3nsnc23)CC1	605	5	-1
O=C(CN1CCN(c2ccc(O)cc2)CC1)Nc1cc(S(=O)(=O)N2CCCC2)ccc1Cl	745	90*	-6
COc1ccccc1NC(=O)CSc1c2c(nc3ccccc13)CCC2	257	99*	-1
COC(=O)c1cccc(NC(=O)/C=C/c2ccc([N+](=O)[O-])cc2)c1	442	0	0
Cc1ccc(N(C)S(=O)(=O)c2cccc(C(=O)OCC(=O)N(C)Cc3ccccc3)c2)cc1	nt	nt	-2
Cc1cc(C(=O)Nc2nc3c(C)cccc3s2)c(C)o1	399	95*	1
CCCCc1c(O)nc(SCC(=O)Nc2cccc3ccccc23)n(-c2ccccc2OC)c1=O	68	69	2
Cc1ccc(NC(=S)NNc2ccc(C(=O)O)cc2[N+](=O)[O-])cc1C	288	99*	-2
Cc1occc1C(=O)N1CCCC(Nc2ccc(C(C)C)cc2)C1 (stereo not given)	238	99*	-1
CSc1ccc(-c2nc(CSCC(=O)N3CCOCC3)c(C)o2)cc1	513	98*	2
CNc1cc(Cl)nc(SC)n1	539	23	0
C[C@@H]1C[C@H](Nc2ccccc2)c2ccccc2N1C(=O)c1cccnc1	307	27	4
Cc1ccn2c(=O)nc(SCC(=O)Nc3ccc4c(c3)OCCO4)nc2c1	133	97*	1
Cc1ccc(C(=O)OCC(=O)NC(C)C2CC3CCC2C3)cc1N (stereo not given)	515	1	2
Cc1ccc(S(=O)(=O)N2CCCCC2)cc1NC(=O)c1ccc(Br)o1	176	-1	-3
CCc1c(O)nc(SCC(=O)Nc2ccccc2C)n(-c2ccc(C)cc2)c1=O	141	?	3
Cc1ccc(NS(=O)(=O)c2c(C)[nH]c(C)c2C(=O)N2CCCC2)cc1Cl	443	0	2
CC1(C(=O)NNC(=S)NCc2ccco2)CC1(Cl)Cl (stereo not given)	397	15	2
CCc1ccc(-c2nc(CS(=O)CC(=O)NCCN3CCCCCC3)c(C)o2)cc1 (stereo not given)	485	100*	6
O=C(O)C1CCN(C(=O)CSc2nnc(-c3ccccc3)o2)CC1	177	0	0
CCCCCn1c(SCC(=O)CC(=O)OCC)nc2cc(C(=O)N3CCC(C(N)=O)CC3)ccc2c1=O	180	91*	0
Cn1c(Nc2ccc(F)cc2)nc2ccccc21	i	62	-1
COc1ccc(C(=O)COC(=O)c2ccc(OC)c(OC)c2)cc1OC	84	28	0
O=C(c1cc(Br)ccc1Cl)N1CCN(c2ccc(N3CCOCC3)nn2)CC1	126	5	1
O=C(CCc1ccccc1)NCCSc1ccccc1	162	-23	0
SMILES	T cell HTS	ALR inh	N-glyco inh
CCC(C)NC(=O)CS(=O)Cc1nc(-c2cccc(C)c2)oc1C (stereo not given)	518	98*	2
S=c1nccc(-c2ccc(Cl)cc2)[nH]1	276	nt	2
NC(=O)c1nn(CC(=O)Nc2ccc3c(c2)OCO3)cc1[N+](=O)[O-]	389	nt	2
CCOc1ccc(CSC2=NCCN2)cc1Cl	638	100*	2
CCc1ccc(-c2nc(CSCC(=O)N3CCN(c4ncccn4)CC3)c(C)o2)cc1	193	97*	0
Nc1n[nH]c(N)c1N=Nc1ccc(Cl)cc1Cl	92	8	5
O=[N+]([O-])c1cccc(Oc2cnccn2)c1	199	1	3
COc1ccc(C(=O)C2CCN(C(=S)NCC3CCCO3)CC2)cc1 (stereo not given)	663	-17	1
Cc1ccc(S(=O)(=O)Nc2c(C(=O)O)[nH]c3ccccc23)cc1C	309	98*	3
O=C(Cn1cnc([N+](=O)[O-])n1)c1ccccc1	254	-52	1
Cc1ccc2[nH]c(-c3ccccc3)cc(=O)c2c1	715	21	17
COc1ccc(C(=O)NCCNc2nc3ccc(C)cc3cc2C#N)cc1OC	109	90*	4
COc1cc(/C=N/N2CCN(Cc3ccc(Cl)cc3)CC2)cc(Br)c1O	311	91*	1
